# Sampled rows, rich in hits. Any-hit rate of the full collection: about 1.8%.
# Dynein cargo inh: dynein cargo transport inhibition | AID 1381 | 3617.4 mouse cells, GR-EGFP nuclear translocation imaging; test concentration mostly 20 µM; stimulated with dexamethasone, 1 µM; hits give low values | z-score, hits read low | 0.47% of 220,000 active;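 active = plate z-score of nuclear minus cytoplasmic receptor signal below a set negative limit, without overly bright fluorescence or cell loss, cut at about -3.5 in these data, passing the limit was not always enough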;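 note: z-score of nuclear minus cytoplasmic ring GR-EGFP intensity difference per well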
#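 Buffer or medium: tetracycline-free induction medium containing charcoal-stripped FBS / Reagent: dexamethasone agonist, 1.0 µM final, for 30 min / Technique: automated 10x imaging of fixed Hoechst-stained cells / Times: induction 48 h, compound 1 h, agonist 30 min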
# TNF necrop inh: blocks TNF-alpha induced death of Jurkat FADD-/- cells. 0.068% of 220,000 active. activation (protection from cell death), % at 10 µM. Jurkat FADD-/- TNF necroptosis rescue, ATP luminescence, 24 h; 0 = TNF only, 100 = no-TNF cells. AID 463075;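 active = activation, meaning protection from cell death, of at least 50% relative to plate controls; inactive = activation below 50%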;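 note: necroptosis triggered by 40 ng/mL TNF-alpha added together with compound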
# Furin inhibitor: blocks human furin protease activity. AID 463115. 0.061% of 220,000 active. inhibition, % at 20 µM or 30 µM. P09958. purified furin, fluorogenic substrate cleavage; in the data active = inhibition above about 25%
# Target sequence (P09958 108-714 limits assumed): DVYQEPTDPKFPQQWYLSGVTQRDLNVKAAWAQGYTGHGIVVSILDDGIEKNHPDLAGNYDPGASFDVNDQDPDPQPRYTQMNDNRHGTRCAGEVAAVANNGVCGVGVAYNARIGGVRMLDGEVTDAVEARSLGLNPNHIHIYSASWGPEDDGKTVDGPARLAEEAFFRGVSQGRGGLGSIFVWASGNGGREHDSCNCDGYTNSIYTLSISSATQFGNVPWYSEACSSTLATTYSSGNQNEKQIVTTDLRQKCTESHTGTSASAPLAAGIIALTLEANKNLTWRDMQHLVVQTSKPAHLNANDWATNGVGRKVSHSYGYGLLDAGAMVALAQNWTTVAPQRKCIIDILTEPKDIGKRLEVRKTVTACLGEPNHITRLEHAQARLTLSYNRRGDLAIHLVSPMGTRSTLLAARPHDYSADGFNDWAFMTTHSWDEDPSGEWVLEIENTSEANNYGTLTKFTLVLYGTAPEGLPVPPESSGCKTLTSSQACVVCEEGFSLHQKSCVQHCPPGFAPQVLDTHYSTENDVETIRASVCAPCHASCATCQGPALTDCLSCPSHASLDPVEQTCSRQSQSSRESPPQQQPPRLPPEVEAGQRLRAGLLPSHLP
# zVAD death inh: L929 zVAD cell death inhibition | L929 zVAD necroptosis rescue, ATP luminescence, 24 h; with zVAD 60 µM | viability rescue, % at 10 µM | 0.38% of 220,000 active | AID 1377;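 active = activation, scaled between plate controls, above about 75%, limit read from the data; inactive = activation under that limit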;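 note: 0% = zVAD with DMSO and 100% = DMSO alone without zVAD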
# Autophagy HCS: modulators of autophagy; MEF GFP-LC3 puncta imaging; test concentration mostly 10 µM; calls only at 10 µM (by protocol); 0.98% of 190,000 active;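 active = percentage of spot-positive cells more than 3 SD above its plate mean, without a fluorescence outlier flag or 80% toxicity; inconclusive = no clear call, values can overlap the other calls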;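 note: spot-positive cell cutoff set from DMSO-treated cells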
# HSV replic up: HSV replication enhancement; maximum fold increase; AID 1956; 0.005% of 220,000 active; HSV replication augmentation in cells, fold increase; in the data active = maximum fold increase above about 1.5; inconclusive = no clear call, values can overlap the other calls; tested in PC3 cells
# Numbers without * were called inactive; i = inactive; ? = inconclusive; . = no result given; + = active, no number.
SMILES,Dynein cargo inh,TNF necrop inh,Furin inhibitor,zVAD death inh,Autophagy HCS,HSV replic up
Cc1c(Cl)cccc1NC(=S)NCCc1ccc(C(F)(F)F)cc1,0.036,-9,-6,1,i,i
CN1/C(=C\C=C(/C#N)C(=O)Nc2ccc(Cl)cc2)C(C)(C)c2ccccc21,-0.099,2,10,0,+,?
O=C(NCCO)/C(=C/c1ccc2c(c1)OCO2)NC(=O)c1ccc(Br)cc1,1.7,1,-8,1,+,i
CCN(CC)C(=S)Nc1ccc2nc3n(c(=O)c2c1)CCCCC3,3.3,1,-5,0,i,i
CCN1/C(=C/c2ccc3cc(C)ccc3[n+]2CC)Sc2cc(C)ccc21,-2.6,-19,-19,2,?,.
Cc1ccc(NC(=O)C2CC(=O)Nc3nncn32)cc1 (stereo not given),1.5,0,-8,1,i,i
COc1ccccc1NC(=S)N1CCC(c2nc3cc(C)c(C)cc3[nH]2)CC1,0.15,-5,-20,3,i,i
Cn1c2ccccc2n2c(=O)c(Cl)c(-c3ccccc3)c(C#N)c12,1.2,0,14,1,+,i
Cc1ccccc1CSc1nnc([C@@H]2CCCN2)o1,0.84,0,-28,1,.,i
COC(=O)c1c(NC(=O)Nc2ccc(Cl)cc2)sc(C)c1C,-0.19,1,-9,0,i,.
CCCN1C(=O)/C(=C/c2c(N3CCNC(=O)C3CC(=O)OCC)nc3c(C)cccn3c2=O)SC1=S (stereo not given),-0.84,-14,14,1,.,.
CCOC(=O)N1CCN(C(=O)c2cn(CC)c3ccc(S(=O)(=O)N4CCCCC4)cc3c2=O)CC1,-0.35,0,-13,2,i,.
CN(C)c1ccc(/C=C/C=C2/SC(=S)N(c3ccccc3)C2=O)cc1,-2.5,-16,-7,-1,+,.
Nc1c(C(=O)Nc2ccc(S(=O)(=O)N3CCCC3)cc2)sc2nc3ccc(OC(F)(F)F)cc3cc12,-7.4,4,-11,1,+,.
Cc1cc2nc3c(nc2cc1C)C(O)=C3O,-0.89,1,-14,0,.,i
Cc1cc(NC(=O)c2noc3c2CCCC3)no1,0.71,1,-17,0,+,i
COc1ccc2c(c1)C(=O)N(c1ccccc1C)C(=O)C2(C)C,0.21,-1,-22,-1,i,i
Clc1ccc(C2=Nn3c(nnc3-c3n[nH]c4c3CCC4)SC2)cc1,-0.31,-11,-9,0,+,i
CCOc1cccc(N2C(=O)CC(N3CCC(C(N)=O)(N4CCCCC4)CC3)C2=O)c1 (stereo not given),-1.3,-2,-21,0,i,i
Cc1ccccc1-n1c(SCC(=O)Nc2ccccc2)nc2nc3c(cc2c1=O)CCCC3,2.1,4,0,4,i,i
Cc1c(NC(=O)CN2c3ccccc3CC2C)c(=O)n(-c2ccccc2)n1C (stereo not given),0.044,0,-24,1,i,i
O=C(CN1CCCCC1)Nc1cccc(Oc2ccccc2)c1,-0.18,1,-13,0,i,i
Cc1onc(-c2ccccc2)c1C(=O)NNC(=S)NC(=O)/C=C/c1cccs1,-0.99,-1,-2,0,i,i
O=[N+]([O-])c1ccc(CSc2nnc(Cc3ccccc3)n2-c2ccc(F)cc2)cc1,-0.28,2,-9,-1,+,i
O=C(C1Cc2ccccc2CN1S(=O)(=O)c1cccs1)N1CCCCC1 (stereo not given),0.66,-2,28*,0,i,i
SMILES,Dynein cargo inh,TNF necrop inh,Furin inhibitor,zVAD death inh,Autophagy HCS,HSV replic up
Clc1ccc(C2=CSC3=NCCN23)cc1Cl,-0.63,-13,-20,0,+,i
CCCN(CCC)C(=O)C1CCCN1S(=O)(=O)c1cccc2nsnc12 (stereo not given),0.51,0,-2,-1,.,i
C=CCn1c(Oc2cccc(C)c2)nc2c1c(=O)n(C)c(=O)n2C,-0.17,0,-25,0,i,i
CCCCCCc1cc2cc(C(=O)Nc3ccc(OC)cc3)c(=O)oc2cc1O,0.47,-2,-16,6,+,i
Cc1ccccc1-n1nnnc1SCC(=O)NCC1CCCO1 (stereo not given),-0.88,0,-10,0,+,i
CS(=O)(=O)N1CCN(C(=O)COc2ccccc2)CC1,2.3,1,-21,-2,+,i
Cc1ccc(OCCn2cnc(Cl)c2Cl)cc1,-1.1,4,-4,3,i,i
Cn1c(=O)c2[nH]c(COc3ccc(C(C)(C)C)cc3)nc2n(C)c1=O,-0.6,-13,-8,1,.,i
C/C(N)=C(/C#N)C(=O)CSc1cc(C)c2cc(C)cc(C)c2n1,0.91,0,-24,2,+,i
O=C1c2ccsc2SCCN1Cc1ccccc1,-1.2,70*,-11,1,i,i
O=C(C1CC1)N1CCC(C(O)(c2ccccc2)c2ccccc2)CC1,-0.73,-1,-12,1,i,i
CCOC(=O)c1ccccc1NS(=O)(=O)c1ccc(C)cc1,-0.43,-8,-13,0,i,i
CCCCCN1C(=O)Cn2c(nc3ccccc3c2=O)C1C (stereo not given),-0.37,1,-17,0,i,i
Cc1ccc(Cn2nc(C)c(NC(=O)c3nn(C)cc3Cl)c2C)cc1,0.27,1,25*,0,i,i
Cc1ccc(OCCN2C(=O)C(=O)c3cc(C)ccc32)cc1,0.0029,-4,-28,-2,+,i
Cc1cccc(-c2c3c(=O)n(C)c(=O)n(C)c3c3nnc4ccccc4n23)c1,-0.15,-2,10,0,+,.
Cc1ccc(NC(=O)c2ccc(NCCc3ccccc3)c([N+](=O)[O-])c2)cc1F,-0.036,-1,-1,0,+,i
CN(C)c1ccc(-c2nnn(CC(=O)Nc3ccc4c(c3)OCCO4)n2)cc1,-0.79,2,-27,2,i,i
O=C(NC12CC3CC(CC(C3)C1)C2)c1cc([N+](=O)[O-])ccc1N1CCOCC1,-0.93,1,-33,0,i,i
CCOC(=O)N1CCc2c(sc3ncn(Cc4ccc(F)cc4)c(=O)c23)C1,0.88,3,-25,1,.,i
